From article PMC10983000 (Journal of Medicinal Chemistry, 2024)

Legend:
[1] = test system: pAKT in T47D (PI3Kα^H1047R) cells; test: pAKT AlphaLISA assay, T47D; format: cell-based; details: for IC50: Homo sapiens, T47D, 24 h, read-out: pAKT AlphaLISA IC50 T47D, T47D (PI3Kα^H1047R), inhibition of pAKT formation after 24 h of treatment
[2] = test system: pAKT in SKBR3 (PI3Kα^WT) cells; test: pAKT AlphaLISA assay, SKBR3; format: cell-based; details: Homo sapiens, SK-BR-3, 24 h, read-out: pAKT AlphaLISA IC50 SKBR3
[3] = test system: T47D (PI3Kα^H1047R) cells; test: Viability assay; format: cell-based; details: for viability selectivity 1047R/WT IC50: T47D vs SKBR3 viability IC50
[4] = test system: pAKT in HCC1954 tumors (PI3Kα^H1047R); test: Single dose pharmacodynamic study, HCC1954 tumor model; format: in vivo, mouse; details: PO 100 or 300 mg/kg single dose
Method in brief: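 Mice carried xenografts of HCC1954, an ER-/HER2+ human breast tumour line with endogenous PI3Kα H1047R. They received a single dose of test compound, and tumour pAKT modulation was measured at 1 h and at 8 h post dose.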

[5] = Rat pharmacokinetics; format: in vivo; details: male, Sprague-Dawley, plasma, iv, 3 mg/kg
[6] = Intrinsic clearance in mouse hepatocytes; format: in vitro ADME
Method in brief: (§1)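 CLint was derived by scaling in vitro half-lives measured in pooled hepatocytes.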

[7] = Intrinsic clearance in rat hepatocytes; format: in vitro ADME
Method in brief: as §1

[8] = Mouse pharmacokinetics; format: in vivo, CD-1 Mouse
[9] = Intrinsic clearance in human hepatocytes; format: in vitro ADME
[10] = Metabolite ID in human hepatocytes; format: in vitro ADME
[11] = Intrinsic clearance in dog hepatocytes; format: in vitro ADME
Method in brief: as §1

| SMILES | IC50 [1] | IC50 [2] | further results |
| --- | --- | --- | --- |
| Cc1cc(C(C)Nc2ccccc2C(=O)O)c2nc(N3CCCCC3)ncc2c1 (stereo not shown) [Compound 10] | 2540 nM | – | – |
| Cc1ccccc1C1NC(=O)c2cc(NC3COC3)cc(NC(=O)c3csc4ccccc34)c21 (stereo not shown) [Compound 5, reference compound] | 332 nM | 115 nM | – |
| Cc1cc(C(C)Nc2ccccc2C(=O)O)c2nc(N3CCC(C)(C)CC3)n(C)c(=O)c2c1 (stereo not shown) [Compound 9] | 179 nM | – | fold decrease in potency (viability) compared to compound 4 ([3]; T47D viability): 39 fold |
| Cc1cc([C@@H](C)Nc2ccccc2C(=O)O)c2nc(C3CCC(F)(F)CC3)c(C#N)c(=O)n2c1 [Compound 19] | – | – | fold loss in potency in T47D cellular viability assay ([3]; on replacing the piperidine nitrogen (4,4-difluorocyclohexane)): 5 fold |
| Cc1cc([C@@H](C)Nc2ccccc2C(=O)O)c2nc(N3CCCCC3)c(C)c(=O)n2c1 [Compound 8] | 3 nM | 1460 nM | viability selectivity 1047R/WT IC50 [3]: > 83 |
| Cc1cc([C@@H](C)Nc2ccccc2C(=O)O)c2nc(N3CCC(F)(F)CC3)c(C#N)c(=O)n2c1 [Compound 17, (R)-2-((1-(3-Cyano-2-(4,4-difluoropiperidin-1-yl)-7-methyl-4-oxo-4H-pyrido[1,2-a]pyrimidin-9-yl)ethyl)amino)benzoic Acid] | – | – | pAKT inhibition after oral dosing [4]: negligible inhibition of pAKT; clearance [5]: 46 mL/min/kg; CLint scaled [6]: 304 mL/min/kg; CLint scaled [7]: 70 mL/min/kg; clearance ([8]; female, CD-1, mouse, plasma, iv, 3 mg/kg): 180 mL/min/kg; bioavailability in rodents ([8]; rodents (mouse and rat)): 48–57 %F; fold decrease of intrinsic clearance in human hepatocytes compared to 12 [9]: 3 fold; metabolite identified in human hepatocytes [10]: glucuronidation of the benzoic acid was the only discernible metabolite; CLint scaled [11]: 104 mL/min/kg |
| Cc1cc([C@@H](C)Nc2ccccc2C(=O)O)c2nc(N3CCCCC3)c(C(N)=O)c(=O)n2c1 [Compound 14] | > 10000 nM | > 10000 nM | – |
| Cc1cc([C@@H](C)Nc2ccccc2C(=O)O)c2nc(N3CCCCC3)c(C(F)(F)F)c(=O)n2c1 [Compound 13] | 28 nM | > 10000 nM | – |
| Cc1cc([C@@H](C)Nc2ccccc2C(=O)O)c2oc(N3CCC(C)(C)CC3)c(C)c(=O)c2c1 [Compound 4, reference compound] | 3 nM | 3180 nM | – |
| Cc1cc([C@@H](C)Nc2ccccc2C(=O)O)c2nc(N3CCCCC3)c(C#N)c(=O)n2c1 [Compound 12] | 1 nM | 4740 nM | fold more potent than 8 ([1]; pAKT T47D): 3 fold; fold more stable in human hepatocytes than 8 ([9]; Clint human hepatocytes): 4 fold |
| Cc1cc([C@@H](C)Nc2ccc(Cl)cc2C(=O)O)c2nc(N3CCC(F)(F)CC3)c(C#N)c(=O)n2c1 [Compound 24] | 15 nM | – | – |
| Cc1cc([C@@H](C)Nc2ccccc2C(=O)O)c2nc(N3CCCCC3)c(F)c(=O)n2c1 [Compound 11] | 0.3 nM | > 10000 nM | – |
| Cc1cc([C@@H](C)Nc2ccccc2C(=O)O)c2nc(N3CCCCC3)cc(=O)n2c1 [Compound 7] | 78 nM | 5890 nM | viability selectivity 1047R/WT IC50 [3]: > 9 |
